Source: ChEMBL document CHEMBL1148191, “2-Hydroxymethyl-3,4-dihydroxy-6-methyl-pyrrolidine (6-deoxy-DMDP), an alkaloid beta-mannosidase inhibitor from seeds of Angylocalyx pynaertii” (J Nat Prod, 1993)
Active and inactive are the calls of the source. The rule behind the calls is not given here.

Key:
Prunus dulcis = assay: Inhibition of almonds beta-glucosidase
In short: (§1)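 Commercial arylglycosidases, with α-L-fucosidase from bovine kidney. Activity was measured colorimetrically as p-nitrophenol released from the matching p-nitrophenyl glycoside substrate.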

Saccharomyces cerevisiae = assay: Inhibition of yeast alpha-glucosidase; in short: as §1
Canavalia ensiformis = assay: Inhibition of jack beans alpha-mannosidase; in short: as §1
[1] = target: T1, Exo-1,4-beta-xylosidase xlnD (Aspergillus niger) (UniProt O00089); assay: Inhibition of Aspergillus niger beta-xylosidase; in short: as §1
T1 sequence (whole entry): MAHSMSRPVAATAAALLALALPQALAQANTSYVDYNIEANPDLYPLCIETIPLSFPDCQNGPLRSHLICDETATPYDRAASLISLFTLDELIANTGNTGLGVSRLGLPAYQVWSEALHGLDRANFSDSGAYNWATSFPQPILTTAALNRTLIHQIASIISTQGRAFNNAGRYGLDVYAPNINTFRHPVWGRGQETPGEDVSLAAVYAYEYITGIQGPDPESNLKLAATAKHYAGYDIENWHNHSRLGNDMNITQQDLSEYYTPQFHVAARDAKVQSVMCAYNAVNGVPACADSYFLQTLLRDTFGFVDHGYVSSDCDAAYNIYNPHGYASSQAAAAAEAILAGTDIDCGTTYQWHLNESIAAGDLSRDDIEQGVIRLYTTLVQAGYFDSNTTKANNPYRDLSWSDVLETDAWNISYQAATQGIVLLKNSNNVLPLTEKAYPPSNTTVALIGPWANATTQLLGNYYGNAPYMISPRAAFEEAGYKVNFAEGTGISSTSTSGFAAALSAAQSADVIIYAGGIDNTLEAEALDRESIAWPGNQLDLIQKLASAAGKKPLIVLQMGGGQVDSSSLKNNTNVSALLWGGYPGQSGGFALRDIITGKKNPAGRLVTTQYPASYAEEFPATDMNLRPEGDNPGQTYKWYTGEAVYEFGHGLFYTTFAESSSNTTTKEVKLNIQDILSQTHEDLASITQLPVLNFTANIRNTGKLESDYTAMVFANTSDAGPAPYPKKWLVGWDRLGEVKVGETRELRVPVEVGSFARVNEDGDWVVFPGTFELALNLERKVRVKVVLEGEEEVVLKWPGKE

Aspergillus niger = assay: Inhibition of Aspergillus niger alpha-galactosidase; in short: as §1
[2] = target: T2, Beta-mannosidase A (Aspergillus niger) (UniProt Q9UUZ3); assay: Inhibition of Aspergillus niger beta-mannosidase at 380 uM
T2 sequence (whole entry): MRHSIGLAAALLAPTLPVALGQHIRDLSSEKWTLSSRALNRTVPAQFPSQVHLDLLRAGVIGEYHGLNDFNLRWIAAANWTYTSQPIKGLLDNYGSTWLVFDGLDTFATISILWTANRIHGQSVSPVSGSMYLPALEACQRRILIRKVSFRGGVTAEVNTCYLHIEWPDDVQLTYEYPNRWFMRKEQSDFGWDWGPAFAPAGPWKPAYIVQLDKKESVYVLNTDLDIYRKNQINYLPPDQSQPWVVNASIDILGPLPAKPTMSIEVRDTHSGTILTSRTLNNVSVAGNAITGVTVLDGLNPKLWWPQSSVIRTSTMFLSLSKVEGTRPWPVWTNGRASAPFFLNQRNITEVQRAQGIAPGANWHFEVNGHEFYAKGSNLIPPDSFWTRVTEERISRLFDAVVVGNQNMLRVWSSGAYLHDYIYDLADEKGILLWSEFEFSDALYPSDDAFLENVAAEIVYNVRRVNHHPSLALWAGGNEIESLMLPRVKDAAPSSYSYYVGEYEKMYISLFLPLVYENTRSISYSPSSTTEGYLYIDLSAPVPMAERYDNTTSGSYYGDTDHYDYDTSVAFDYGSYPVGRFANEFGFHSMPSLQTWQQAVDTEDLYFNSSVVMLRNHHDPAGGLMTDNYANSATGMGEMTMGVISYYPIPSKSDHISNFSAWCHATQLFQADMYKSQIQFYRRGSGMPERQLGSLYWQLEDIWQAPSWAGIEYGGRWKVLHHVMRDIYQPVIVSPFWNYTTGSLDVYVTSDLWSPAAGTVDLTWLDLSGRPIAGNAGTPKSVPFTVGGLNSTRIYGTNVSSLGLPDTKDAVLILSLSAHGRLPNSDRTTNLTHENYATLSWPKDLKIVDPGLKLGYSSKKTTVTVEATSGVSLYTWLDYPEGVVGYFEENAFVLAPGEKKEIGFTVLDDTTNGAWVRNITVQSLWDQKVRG
In short: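 β-Mannosidase was purified from Aspergillus niger. Activity was read colorimetrically as p-nitrophenol release from the p-nitrophenyl glycoside substrate, expressed relative to untreated enzyme over a range of inhibitor concentrations. Kinetics were analysed by Lineweaver-Burk plot.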

[3] = target: T3, Beta-galactosidase (Bos taurus) (UniProt Q58D55); assay: Inhibition of bovine liver beta-galactosidase; in short: as §1
T3 sequence (whole entry): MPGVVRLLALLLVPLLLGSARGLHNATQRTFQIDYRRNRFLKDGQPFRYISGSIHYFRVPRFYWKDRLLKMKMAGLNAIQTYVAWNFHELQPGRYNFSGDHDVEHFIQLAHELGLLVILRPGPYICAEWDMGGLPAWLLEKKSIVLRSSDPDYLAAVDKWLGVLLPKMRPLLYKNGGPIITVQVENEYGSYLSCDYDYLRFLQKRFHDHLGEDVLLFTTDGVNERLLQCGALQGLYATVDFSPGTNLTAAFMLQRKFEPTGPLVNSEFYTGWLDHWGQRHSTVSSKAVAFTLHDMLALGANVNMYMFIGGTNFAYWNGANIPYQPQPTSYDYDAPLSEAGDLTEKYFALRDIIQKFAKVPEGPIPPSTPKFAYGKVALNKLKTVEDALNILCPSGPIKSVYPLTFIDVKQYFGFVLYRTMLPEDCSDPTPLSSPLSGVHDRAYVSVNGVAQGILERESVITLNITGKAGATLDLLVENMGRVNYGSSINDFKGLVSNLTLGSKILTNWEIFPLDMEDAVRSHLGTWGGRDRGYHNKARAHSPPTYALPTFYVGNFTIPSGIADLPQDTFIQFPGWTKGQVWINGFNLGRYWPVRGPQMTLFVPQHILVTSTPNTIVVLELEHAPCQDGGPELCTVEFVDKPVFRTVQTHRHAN

SMILES | Activity (Prunus dulcis) | Activity (Saccharomyces cerevisiae) | Activity (Canavalia ensiformis) | Activity [1] | Activity (Aspergillus niger) | inhibition [2] [%] | Activity [3]
OC[C@H]1NC[C@@H](O)[C@@H]1O | Active | Active | – | – | – | – | –
C[C@H]1N[C@H](CO)[C@@H](O)[C@@H]1O | inactive | inactive | inactive | inactive | inactive | 50 | Active
OC[C@H]1N[C@H](CO)[C@@H](O)[C@@H]1O | Active | Active | – | – | – | – | –
O[C@H]1[C@H]2[C@H](O)CCCN2C[C@H]1O | – | – | Active | – | – | – | –
OC[C@H]1NC[C@@H](O)[C@@H](O)[C@@H]1O | – | – | Active | – | – | – | –
